Here are results for 22 compounds from ChEMBL document CHEMBL3407387, “Antioxidant activity and inhibition of α-glucosidase by hydroxyl-functionalized 2-arylbenzo[b]furans” (Eur J Med Chem, 2015).

SMILES strings stand for the structures. Activity calls are given as the source filed them. The calls are words filed in the database; no cut-off is given here.

Data set [1] in a line: Antioxidant activity assessed as DPPH radical scavenging activity incubated for 5 mins by microplate spectrophotometry. Type of data set: physicochemical. (The DPPH test is a chemical assay of radical scavenging.)
Data set [2] in a line: Inhibition of Saccharomyces cerevisiae alpha-glucosidase using 4-NPGP substrate assessed as reduction in 4-nitrophenol release pre-incubated for 10 mins before substrate addition by microplate reader based assay. The gist of the method:
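Test compound at 0 to 100 µM premixed with enzyme in 100 mM phosphate buffer, pH 7.0, and held 30 °C for 10 min. Then 12.5 mM 4-NPGP (stock) added and 4-nitrophenol release read at 405 nm. IC50 is the concentration inhibiting 50% of α-glucosidase activity.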

A short description of data set [3]: Antioxidant activity assessed as DPPH radical scavenging activity. It counts as physicochemical. The gist of the method:
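Compound dissolved in MeOH (0 to 100 µM), mixed with 0.1 mM DPPH, 150 µL final mixture, 37 °C for 5 min; absorbance at 517 nm; IC50 derived from DPPH scavenging.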

The nature of data set [4]: Inhibition of Saccharomyces cerevisiae alpha-glucosidase. The gist of the method: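 Compound (0 to 100 µM) premixed with 100 mM phosphate buffer pH 7.0, 30 °C for 10 min; 12.5 mM 4-nitrophenyl glucopyranoside substrate then added; 4-nitrophenol release read at 405 nm; resveratrol and quercetin as positive controls; IC50 = concentration giving 50% inhibition.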
In data set [5] the test system is Saccharomyces cerevisiae. The experiment in a line: Mixed type inhibition of Saccharomyces cerevisiae alpha-glucosidase using 4-NPGP substrate assessed as reduction in 4-nitrophenol release pre-incubated for 10 mins before substrate addition by Dixon plot analysis.
A short description of data set [6]: Mixed type inhibition of Saccharomyces cerevisiae alpha-glucosidase using 4-NPGP substrate assessed as equilibrium constant for binding to enzyme-4-NPGP complex by measuring reduction in 4-nitrophenol release pre-incubated for 10 mins before substrate addition by Dixon plot analysis.
Data set [7] deals with Saccharomyces cerevisiae. As to the kind of experiment: Mixed type inhibition of Saccharomyces cerevisiae alpha-glucosidase using 4-NPGP substrate assessed as reduction in 4-nitrophenol release pre-incubated for 10 mins before substrate addition by Lineweaver-Burk plot analysis. The gist of the method: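 Double-reciprocal (Lineweaver-Burk) analysis of initial velocities, taken as A405 rate/min, across increasing 4-NPGP concentrations. Inhibitor present at 0, 0.25, 0.5 and 1.0 µM. Run in pH 7.0 phosphate buffer at 30 °C to assign inhibition mode.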

A short description of data set [8]: Mixed type inhibition of Saccharomyces cerevisiae alpha-glucosidase using 4-NPGP substrate assessed as equilibrium constant for binding to enzyme by measuring reduction in 4-nitrophenol release pre-incubated for 10 mins before substrate addition by Dixon plot analysis.

In the case of `Oc1cc(-c2cc3ccccc3o2)c(Br)c(O)c1O`, the results for the IC50 in data set [1] and in data set [2] were 18 µM and 8.5 µM, respectively.

As for `Oc1cc(Br)c(-c2cc3ccccc3o2)cc1O`, the half-maximal inhibitory concentration (IC50) – broadly, the concentration that gives 50% inhibition – in data set [1] was 33.8 µM; in data set [2] it was 7.7 µM.

On to `O=c1c(O)c(-c2ccc(O)c(O)c2)oc2cc(O)cc(O)c12` [QUERCETIN], for which the half-maximal inhibitory concentration (IC50) is 6 µM in data set [1], 9.1 µM in data set [3], 5.3 µM in data set [4] and 6.6 µM in data set [2].

For `CCOC(=O)/C=C/c1cc(O)c(O)cc1-c1cc2cccc(O)c2o1`, the half-maximal inhibitory concentration (IC50) worked out at 26.2 µM in data set [1] and 5.5 µM in data set [2].

Consider `Oc1cc(-c2cc3cccc(O)c3o2)cc(O)c1O`, for which the 50% inhibitory concentration (IC50) amounted to 12.8 µM in data set [1] and 9.2 µM in data set [2].

Turning to `COc1ccc(-c2cc3cccc(OC)c3o2)cc1OC`, the half-inhibitory concentration (IC50) in data set [1] and in data set [2] was greater than 100 µM throughout.

With `CCOC(=O)/C=C/c1ccc(O)c2oc(-c3ccc(O)c(O)c3)cc12`, the half-maximal inhibitory concentration (IC50) was 16.8 µM in data set [1] and 8.9 µM in data set [2].

For the compound `Oc1cc(Br)c(-c2cc3c(Br)ccc(O)c3o2)cc1O`, the results for the IC50 in data set [1] and in data set [2] were 7.8 µM and 6.4 µM, respectively.

Consider `COc1cc(-c2cc3cc(Br)cc(OC)c3o2)cc(OC)c1OC`, for which the IC50 in data set [1] and in data set [2] was greater than 100 µM throughout.

On to `Oc1ccc(-c2cc3cc(Br)cc(O)c3o2)cc1O`, for which the figures for the 50% inhibitory concentration (IC50) in data set [1] and in data set [2] were 28.6 µM and 7.5 µM, respectively.

As for `COc1cc(Br)c(-c2cc3cccc(OC)c3o2)cc1OC`, the half-inhibitory concentration (IC50) in data set [1] and in data set [2] was greater than 100 µM throughout.

In the case of `Oc1cc(-c2cc3c(Br)ccc(O)c3o2)c(Br)c(O)c1O`, the IC50 stood at 19.4 µM in data set [1] and 12.4 µM in data set [2].

Take `CCOC(=O)/C=C/c1cc(O)c2oc(-c3cc(O)c(O)c(O)c3)cc2c1`: the IC50 in data set [1] was found to be 11.7 µM; in data set [2] it was 2 µM. For the same compound, the inhibition result in the data set on Saccharomyces cerevisiae [5] and with Saccharomyces cerevisiae [7] was “Active” in each case. The results for the inhibition constant (Ki) in data set [6] and in data set [8] were 11.8 µM and 3.19 µM, respectively.

Take `Oc1ccc(-c2cc3cc(Br)cc(O)c3o2)cc1`: the IC50 in data set [1] is greater than 100 µM; in data set [2], 29.8 µM.

Regarding `Oc1cc(-c2cc3cc(Br)cc(O)c3o2)cc(O)c1O`, the IC50 in data set [1] stood at 14.6 µM; in data set [2], 3 µM.

`Oc1ccc(/C=C/c2cc(O)cc(O)c2)cc1` [RESVERATROL]: the IC50 in data set [1] is 63.5 µM; in data set [3], 38 µM; in data set [4], 27.9 µM; in data set [2] it was 31.1 µM.

In the case of `CCOC(=O)/C=C/c1cc(OC)c(OC)cc1-c1cc2cccc(OC)c2o1`, the IC50 in data set [1] and in data set [2] was greater than 100 µM in each case.

Take `Oc1ccc(-c2cc3cccc(O)c3o2)cc1O`: the half-maximal inhibitory concentration (IC50) in data set [1] was 18.5 µM; in data set [2] it was 1.9 µM. The inhibition entry in the data set with Saccharomyces cerevisiae [5] and in the data set on Saccharomyces cerevisiae [7] was “Active” in each case. Moreover, the values for the Ki in data set [6] and in data set [8] were 13.7 µM and 4.21 µM, respectively.

On to `Oc1cc(-c2cc3ccccc3o2)cc(O)c1O`, for which the IC50 in data set [1] was found to be 10.8 µM; in data set [2], 8.2 µM.

As to `Oc1cc(Br)c(-c2cc3cccc(O)c3o2)cc1O`, the IC50 in data set [1] stood at 20.6 µM; in data set [2], 7.1 µM.

Take `Oc1ccc(-c2cc3c(Br)ccc(O)c3o2)cc1O`: the IC50 worked out at 18.4 µM in data set [1] and 6.4 µM in data set [2].

For `CCOC(=O)/C=C/c1cc(O)c2oc(-c3ccc(O)c(O)c3)cc2c1`, the IC50 turned out to be 25.4 µM in data set [1] and 23.8 µM in data set [2].
